Screening data from PubChem.
PAFAH2 inh = inhibitors of human PAFAH2. 340,000 tested, 0.99% active. recombinant PAFAH2, FP-rhodamine activity probe, fluorescence polarization. inhibition, % at 3.39 µM. AID 492956;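 active = inhibition above the mean over all tested compounds plus 3 SD, cut at about 30% in these data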;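 also: inhibitors block probe labeling of enzyme so polarization drops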
PAFAH1B2 FP inh = blocks human PAF acetylhydrolase 1b catalytic subunit 2 | P68402 | recombinant PAFAH1B2, FP-rhodamine activity probe, fluorescence polarization | inhibition, % at 3.39 µM | 340,000 tested, 1.2% active | AID 492953;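 active = inhibition above the mean of all tested compounds plus 3 SD, cut at about 24% in these data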
pPAFAH FP inh = pPAFAH (human) enzyme inhibition | 330,000 tested, 1.5% active | AID 463082 | inhibition, % at 3.39 µM | recombinant pPAFAH, FP-rhodamine probe fluorescence polarization;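 active = inhibition above the mean inhibition across the screen plus 3 SD, cut at about 25% in these data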;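 also: inhibitors block binding of the rhodamine activity-based probe so polarization drops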
Target sequence (Q13093 whole entry, looked up): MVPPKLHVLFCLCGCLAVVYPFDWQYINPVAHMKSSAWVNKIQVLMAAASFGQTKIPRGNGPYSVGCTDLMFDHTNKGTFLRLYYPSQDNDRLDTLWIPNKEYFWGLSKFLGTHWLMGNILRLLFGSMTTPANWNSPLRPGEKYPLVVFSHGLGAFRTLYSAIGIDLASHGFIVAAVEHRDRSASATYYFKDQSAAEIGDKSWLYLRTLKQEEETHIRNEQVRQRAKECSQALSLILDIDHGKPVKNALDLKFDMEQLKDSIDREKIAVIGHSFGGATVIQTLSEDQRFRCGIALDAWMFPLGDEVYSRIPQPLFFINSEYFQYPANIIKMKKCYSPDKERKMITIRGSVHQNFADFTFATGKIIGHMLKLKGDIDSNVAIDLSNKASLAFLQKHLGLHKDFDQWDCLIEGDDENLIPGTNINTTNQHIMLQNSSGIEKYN
NR3A LBD binder = modulates the human NR3A ligand-binding domain | NR3A LBD differential scanning fluorimetry, Tm shift; 0% = protein alone, 100% = glycine-bound protein | Tm shift relative to glycine control, % at 25 µM | 340,000 tested, 2.5% active;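 active = melting temperature shift of at least 10% of the positive control shift, at one fixed dose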
PAFAH1B3 FP inh = inhibitors of human PAFAH1B3. Q15102. recombinant PAFAH1B3, FP-rhodamine probe, fluorescence polarization. inhibition, % at 3.39 µM. 340,000 tested, 0.28% active;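 active = inhibition above the screen-wide average of all tested compounds plus 3 SD, cut at about 25% in these data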
Target sequence (Q15102 whole entry, looked up): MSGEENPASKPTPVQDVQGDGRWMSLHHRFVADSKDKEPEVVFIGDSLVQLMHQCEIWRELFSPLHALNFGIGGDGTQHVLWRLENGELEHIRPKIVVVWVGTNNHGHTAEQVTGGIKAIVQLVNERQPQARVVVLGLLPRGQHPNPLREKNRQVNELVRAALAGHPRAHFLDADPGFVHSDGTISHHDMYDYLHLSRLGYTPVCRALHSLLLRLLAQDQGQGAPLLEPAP
UCH37 inh = blocks the human deubiquitinase UCH37. Q9Y5K5. purified proteasome/UCH37, Ub-AMC cleavage fluorescence. inhibition, % (test concentration not listed). 330,000 tested, 0.33% active. AID 588478;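 active = mean inhibition over replicate wells above about 20%, limit read from the data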
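Material: Human UCH37 enzyme supplied as purified proteasome complex | Schedule: 30 min compound-proteasome preincubation then 25 min substrate reaction, room temperature | Detection: AMC fluorescence from Ub-AMC cleavage, excitation 355 nm, emission 460 nm | Benchmarks: Wells without proteasome as full block, compound-free enzyme plus substrate as uninhibited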
A number is an active result; 0 = inactive; - = no result given. The list is not random: actives were taken first. Their share in the collection is about 4.8%.

SMILES	PAFAH2 inh	PAFAH1B2 FP inh	pPAFAH FP inh	NR3A LBD binder	PAFAH1B3 FP inh	UCH37 inh
O=C(COC(=O)Cc1ccsc1)NNC(=O)c1ccccc1	0	0	26	0	0	-
O=C(Cn1cnc([N+](=O)[O-])n1)c1ccccc1	0	0	-	0	0	0
CS(=O)(=O)N(Cc1ccc(C(=O)NN=C2CCCC2)cc1)c1ccccc1	0	0	0	0	0	0
COc1ccc(Br)cc1C1Nc2cccc3cccc(c23)N1	0	0	0	0	0	-
O=C(CN1CCN(Cc2ccc(F)cc2Cl)C1=O)NCCc1ccc(Cl)cc1	0	0	34.4	0	0	0
CCN1C(=O)N(C)C2(c3ccccc3)N(C)C(=O)N(C)C12c1ccccc1 (stereo not given)	0	38.4	0	0	0	0
O=C(N/N=C/c1ccncc1)c1cc([N+](=O)[O-])cc([N+](=O)[O-])c1O	0	0	32	0	0	-
COc1ccc(OC)c(C=NNC(=O)c2cc[n+](CC(=O)c3ccccc3)cc2)c1	-	-	-	-	-	0
C[C@@H](NC(=O)c1[nH]cnc1C(=O)Nc1cccc(Cl)c1)c1ccccc1	0	0	0	25.7	0	0
COc1ccc(/C=N/c2oc(-c3ccccc3)cc2C#N)cc1OC	0	0	0	37	0	-
CCN(CC)S(=O)(=O)c1ccc(C(=O)Nc2cc3oc4ccccc4c3cc2OC)cc1	0	0	0	11.0	0	0
CC(=O)NCC(=O)OCC(=O)Nc1ccc(C(C)=O)cc1	0	0	0	13.1	0	0
CN(/N=C/c1cc(Cl)ccc1O)C1=NS(=O)(=O)c2ccccc21	0	0	0	11.8	0	-
COC(=O)c1ccc(/C=N/NC(=O)c2ccc3nc[nH]c3c2)cc1	0	0	0	11	0	-
Oc1ccccc1CNc1cccc2cccnc12	0	0	34	0	0	0
O=C(Nc1ccccn1)c1ccc2nc(-c3ccccc3)c(-c3ccccc3)nc2c1	-	-	0	-	-	0
Cc1ccc(Nc2ncnc(Cl)c2N)cc1	0	0	-	12.6	0	0
CC(C)(C)OC(=O)NN=Cc1cccc([N+](=O)[O-])c1	-	-	-	-	-	0
O=C(NN=Cc1ccc(Cl)cc1)c1sccc1OCc1ccc(F)cc1	-	-	-	-	-	0
Cc1cc(C(=O)NN=Cc2ccc[nH]2)no1	-	-	-	-	-	0
O=[N+]([O-])c1ccc(Cl)c(C=Nn2c(-c3cccnc3)n[nH]c2=S)c1	-	-	-	-	-	0
CC(C)OC(=O)c1ccc(NC(=O)Cn2c(-c3nonc3N)nc3ccccc32)cc1	0	0	0	19.2	0	0
Cc1ccc(-c2nc3ccccc3s2)cc1NC(=S)NC(=O)/C=C/c1ccco1	0	0	0	0	0	0
FC(F)(F)c1ccccc1C=Nn1c(COc2ccccc2)n[nH]c1=S	-	-	-	-	-	0
O=C(NCCc1ccccc1)C1CCN(S(=O)(=O)c2cccs2)CC1	0	0	0	0	0	0
SMILES	PAFAH2 inh	PAFAH1B2 FP inh	pPAFAH FP inh	NR3A LBD binder	PAFAH1B3 FP inh	UCH37 inh
S=c1[nH]c(-c2ccccc2)cn1N=Cc1ccccc1Br	-	-	-	-	-	0
COc1cc(NC(=O)c2ccc3c(c2)OCCO3)ccc1NC(=O)c1ccccc1Cl	0	0	0	29	0	0
COc1cc2cc(C(=O)Nc3ccc4c(c3)OCCO4)[nH]c2cc1OC	0	0	0	11	0	0
CCNC(=S)N(Cc1ccc(OC)cc1)C1CC(=O)N(c2ccc(OCC)cc2)C1=O (stereo not given)	0	0	0	18	0	0
CON=CC1CCN(c2ncc(C(F)(F)F)cc2Cl)C1=O (stereo not given)	-	-	-	-	-	0
CCOC(=O)c1cnc(SC)nc1Oc1cccc(NC(=O)c2cccc(Cl)c2Cl)c1	0	0	0	0	0	0
COc1ccc(C(=O)NCCNc2ccc([N+](=O)[O-])cc2)cc1	0	0	0	14	0	0
CCC(=NNC(=O)c1nnn(-c2nonc2N)c1-c1ccc2c(c1)OCO2)c1ccccc1	-	-	-	-	-	0
CC(=O)C1=C(O)C(=O)N(Cc2ccccc2)C1c1ccc(Cl)cc1 (stereo not given)	0	29.0	0	0	0	0
COc1ccc(C(=O)Cc2ccc(OC)c(OC)c2)cc1	0	0	0	0	0	0
CCN(C(=O)COC(=O)c1ccc(Cl)cc1N)C1CCCCC1	0	0	0	0	0	0
O=C(CCC(=O)NCCCc1ccccc1)NCCCc1ccccc1	0	0	0	0	0	0
COc1ccccc1/C=C/C=NNC(=O)CCC1C(=O)NN=C1C (stereo not given)	-	-	-	-	-	0
Cn1cccc1CC(=O)N/N=C/C=C/c1ccco1	0	0	27	0	0	-
CN(C)/C=C(\C#N)C(=O)NN=Cc1ccc(Cl)cc1	-	-	-	-	-	0
Cc1cc(C)nc(NN=Cc2cn[nH]c2-c2ccc(F)cc2)n1	-	-	-	-	-	0
COc1ccc(Oc2ccc(NC(=O)c3ccccc3C)cc2)cc1	0	0	0	17	0	0
O=C(NCCN1CCOCC1)c1cc2ccccc2[nH]1	0	0	0	0	0	0
COc1cccc(NC(=O)c2ccc3c(c2)OCCO3)c1	0	0	-	12	0	0
O=C(COC(=O)C12CC3CC(CC(Br)(C3)C1)C2)Nc1ccc2[nH]c(=O)[nH]c2c1	0	37	0	0	0	0
COc1ccc(-c2csc(NC(=S)NC(=O)/C=C/c3ccco3)n2)cc1Br	-	-	0	21.0	-	-
Cc1ccc(C)n1-c1cccc(C(=O)O)c1	-	-	62.6	-	-	-
CCOC(=O)NN=Cc1cccc(Cl)c1Cl	-	-	-	-	-	0
Nc1nnc(CC(=O)NN=Cc2cccc([N+](=O)[O-])c2)s1	-	-	-	-	-	0
O=C(/C=C/c1ccccc1)OCCCCN=C1NS(=O)(=O)c2ccccc21	0	0	0	0	0	0
SMILES	PAFAH2 inh	PAFAH1B2 FP inh	pPAFAH FP inh	NR3A LBD binder	PAFAH1B3 FP inh	UCH37 inh
COc1ccc(NS(=O)(=O)c2ccc(NC(=O)Cc3cccs3)cc2)cc1	0	0	26	0	0	0
CCOC(=O)c1c(C)[nH]c(C(=O)NN=Cc2cccc(OC)c2)c1C	-	-	-	-	-	0
CC(C)CC1(C)NC(=O)NC1=O (stereo not given)	0	0	0	10.8	0	0
O=C(/C=C(\O)c1ccc(Cl)cc1)C(=O)NNC(=O)C(O)(c1ccccc1)c1ccccc1	0	0	27.1	0	0	0
CCOC(=O)c1ccccc1OCc1cc(C=Nn2cnnc2)ccc1OC	-	-	-	-	-	0
CCn1c(Cl)c(C=O)sc1=NS(=O)(=O)c1ccccc1	-	-	-	-	-	0
O=C(Nc1ccccn1)c1ccc(-c2ccccc2)cc1	0	0	0	36	0	0
O=C(OCc1nnc(-c2ccccc2)o1)c1cc(=O)c2ccccc2o1	0	0	0	0	0	0
